Type in all cases: functional
The test system of one test is Plasmodium falciparum. Briefly: Antimalarial activity against ring stage chloroquine-resistant Plasmodium falciparum W2 preincubated for 48 hrs measured after 48 hrs in presence of 10% human serum by YOYO-1 dye-based FACS analysis. The essentials: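 Sorbitol-synchronized ring-stage W2 parasites at 0.1% parasitemia grown 48 h in RPMI-1640 + 10% human serum under 3% O2/6% CO2/91% N2 with inhibitors (from 1000× DMSO stocks), no media change. Fixed 48 h in 1% formaldehyde/PBS pH 7.4 at room temperature. Stained with 1 nM YOYO-1 in 0.1% Triton X-100/PBS. Parasitemia read by flow cytometry.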

A short description of test [1]: Antioxidant activity assessed as DPPH radical scavenging activity after 20 mins under dark condition by UV-Visible spectrophotometric analysis. The essentials: (§1)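 Test compounds were made up in ethanol at 1.0, 2.0, 3.0, 4.0 and 5.0 mg/mL (solution concentrations before mixing). 1 mL of each was shaken with 4 mL of 0.1 mM ethanolic DPPH and kept in the dark at room temperature for 20 min. The decrease in A517 was read against an ethanol baseline. A DPPH blank had no compound. Scavenging % = [(Ac − As)/Ac] × 100.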

Test [2] in a line: Antioxidant activity assessed as inhibition of DPPH radical generation at 1 mg/ml after 20 mins under dark condition by UV-Visible spectrophotometric analysis relative to control. The method, boiled down: as §1
Test [3] is described as follows: Antioxidant activity assessed as inhibition of DPPH radical generation at 3 mg/ml after 20 mins under dark condition by UV-Visible spectrophotometric analysis relative to control. The method, boiled down:
as §1

Test [4] in a line: Antioxidant activity assessed as inhibition of DPPH radical generation at 4 mg/ml after 20 mins under dark condition by UV-Visible spectrophotometric analysis relative to control. The essentials: as §1
Test [5] in a line: Antioxidant activity assessed as inhibition of DPPH radical generation at 5 mg/ml after 20 mins under dark condition by UV-Visible spectrophotometric analysis relative to control. The essentials: as §1
Test [6] is described as follows: Antioxidant activity assessed as inhibition of DPPH radical generation at 2 mg/ml after 20 mins under dark condition by UV-Visible spectrophotometric analysis relative to control. The method, boiled down: as §1

For `CC(=O)c1ccc(NC(=O)C(CC(C)C)N(C(=O)c2ccccc2)S(=O)(=O)c2ccc([N+](=O)[O-])cc2)cc1` (stereo not given), the MIC99 in the test with Plasmodium falciparum is 0.06 µM. Besides, the IC50 in test [1] was determined as 8.4 mM. In addition, the inhibition in test [2] worked out at 45%; in test [3], 62.3%; in test [4] it was 71%; in test [5], 81.3%.
For `CC(=O)c1ccc(NC(=O)C(Cc2c[nH]c3ccccc23)N(C(=O)c2ccccc2)S(=O)(=O)c2ccc([N+](=O)[O-])cc2)cc1` (stereo not given), in test [1], the IC50 was found to be 0.73 mM. The inhibition was 22.1% in test [2]; 22.9% in test [6]; 23.5% in test [3]; 24% in test [4]; 24.3% in test [5].
As for `CC(=O)c1ccc(NC(=O)C(CC(C)C)N(C(=O)c2ccccc2)S(=O)(=O)c2ccc(C)cc2)cc1` (stereo not given), the MIC99 in the test with Plasmodium falciparum was found to be 0.17 µM. Also, the half-maximal inhibitory concentration (IC50) in test [1] stood at 11 mM. Moreover, the inhibition came out at 54% in test [2]; 58.1% in test [6]; 63.1% in test [3]; 67.2% in test [4]; 71.3% in test [5].
For the compound `C=C[C@H]1CN2CC[C@H]1C[C@H]2[C@H](O)c1ccnc2ccc(OC)cc12` [QUININE], the MIC99 in the test on Plasmodium falciparum worked out at 0.83 µM.
Same read-out and setting: to `CCN(CC)CCCC(C)Nc1ccnc2cc(Cl)ccc12` (stereo not given) [CHLOROQUINE] belongs 0.06 µM.
Take `CCC(C)C(C(=O)Nc1ccc(C(C)=O)cc1)N(C(=O)c1ccccc1)S(=O)(=O)c1ccc([N+](=O)[O-])cc1` (stereo not given): the MIC99 with Plasmodium falciparum was 0.2 µM. Moreover, the IC50 in test [1] came to 50 mM. Moreover, the inhibition was 28.6% in test [2]; 31.7% in test [6]; 42.1% in test [3]; 48.4% in test [4]; 53.2% in test [5].
Turning to `CC(=O)c1ccc(NC(=O)C2CC(O)CN2S(=O)(=O)c2ccc([N+](=O)[O-])cc2)cc1` (stereo not given), the MIC99 in the test with Plasmodium falciparum amounted to 0.32 µM. The IC50 in test [1] is 7.1 mM. Besides, the inhibition was 43.2% in test [2], 58.7% in test [3], 60.1% in test [4] and 70.7% in test [5].
On to `CCC(C)C(C(=O)Nc1ccc(C(C)=O)cc1)N(C(=O)c1ccccc1)S(=O)(=O)c1ccc(C)cc1` (stereo not given), for which the MIC99 in the test with Plasmodium falciparum amounted to 5.11 µM. Also, in test [1], the half-maximal inhibitory concentration (IC50) came out at 10 mM. The inhibition in test [2] amounted to 18.6%; in test [6], 25.7%; in test [3], 33.4%; in test [4], 41%; in test [5], 47.3%.
On to `CCC(C)C(C(=O)Nc1ccc(C(C)=O)cc1)N(C(=O)c1ccccc1)S(=O)(=O)c1ccccc1` (stereo not given), for which, in the test with Plasmodium falciparum, the MIC99 came out at 1.25 µM. In addition, in test [1], the IC50 was 8.6 mM. Also, the inhibition in test [2] came out at 9.71%; in test [6], 11.3%; in test [3], 14.2%; in test [4] it was 15.5%; in test [5], 16.8%.
With `CC(=O)c1ccc(NC(=O)C2CC(O)CN2S(=O)(=O)c2ccc(C)cc2)cc1` (stereo not given), the MIC99 with Plasmodium falciparum came to 2.27 µM. Also, the IC50 in test [1] is 25 mM. The inhibition in test [2] came out at 12.4%; in test [6], 12.5%; in test [3] it was 12.7%; in test [4], 12.9%; in test [5], 13%.
As to `CC(=O)c1ccc(NC(=O)CN(C(=O)c2ccccc2)S(=O)(=O)c2ccccc2)cc1`, the MIC99 in the test with Plasmodium falciparum was 0.97 µM. In test [1], the IC50 stood at 32 mM. Also, the inhibition came to 40.5% in test [2]; 40.5% in test [6]; 40.7% in test [3]; 40.9% in test [4]; 45.4% in test [5].
As for `CC(=O)c1ccc(NC(=O)C(Cc2c[nH]c3ccccc23)N(C(=O)c2ccccc2)S(=O)(=O)c2ccc(C)cc2)cc1` (stereo not given), in test [1], the IC50 was found to be 0.045 mM. Also, the inhibition in test [2] turned out to be 39.5%; in test [6], 58%; in test [3], 39.5%; in test [4], 39.5%; in test [5] it was 39.5%.
Regarding `CC(=O)c1ccc(NC(=O)C(Cc2c[nH]c3ccccc23)N(C(=O)c2ccccc2)S(=O)(=O)c2ccccc2)cc1` (stereo not given), the IC50 in test [1] worked out at 51 mM. The inhibition amounted to 31.7% in test [2]; 39.4% in test [6]; 47% in test [3]; 54.1% in test [4]; 61.2% in test [5].
As to `CC(=O)c1ccc(NC(=O)C2CCCN2S(=O)(=O)c2ccc(C)cc2)cc1` (stereo not given), the MIC99 in the test with Plasmodium falciparum is 1.45 µM. For the same compound, the IC50 in test [1] stood at 36 mM. In addition, the inhibition in test [2] amounted to 20.6%; in test [6], 20.7%; in test [3] it was 20.7%; in test [4], 20.7%; in test [5], 20.7%.
Take `CC(=O)c1ccc(NC(=O)C(Cc2ccccc2)N(C(=O)c2ccccc2)S(=O)(=O)c2ccc([N+](=O)[O-])cc2)cc1` (stereo not given): in the test on Plasmodium falciparum, the MIC99 is 0.08 µM. In test [1], the IC50 stood at 39 mM. The inhibition in test [2] was determined as 19.3%; in test [6] it was 26.8%; in test [3] it was 34.5%; in test [4], 40%; in test [5], 49.2%.
For the compound `CC(=O)c1ccc(NC(=O)C(C(C)C)N(C(=O)c2ccccc2)S(=O)(=O)c2ccc([N+](=O)[O-])cc2)cc1` (stereo not given), the MIC99 in the test on Plasmodium falciparum was determined as 1.57 µM. Also, the IC50 in test [1] worked out at 6.8 mM. For the same compound, the inhibition in test [2] stood at 29.8%; in test [6], 29.8%; in test [3], 29.8%; in test [4], 27.2%; in test [5] it was 27.4%.
Turning to `CC(=O)c1ccc(NC(=O)CN(C(=O)c2ccccc2)S(=O)(=O)c2ccc(C)cc2)cc1`, the MIC99 in the test with Plasmodium falciparum stood at 0.72 µM. In addition, the IC50 in test [1] came out at 102 mM. For the same compound, the inhibition in test [2] came out at 17.9%; in test [6] it was 18.1%; in test [3], 18.2%; in test [4], 18.4%; in test [5] it was 18.7%.
`CC(=O)c1ccc(NC(=O)C2CC(O)CN2S(=O)(=O)c2ccccc2)cc1` (stereo not given): in the test with Plasmodium falciparum, the MIC99 is 0.16 µM. Further, the IC50 in test [1] was 3.8 mM. The inhibition in test [2] was 40.2%; in test [6] it was 57%; in test [3], 49.8%; in test [4] it was 54.5%; in test [5] it was 58.7%.
Consider `CC(=O)c1ccc(NC(=O)C2CCCN2S(=O)(=O)c2ccc([N+](=O)[O-])cc2)cc1` (stereo not given), for which, in the test with Plasmodium falciparum, the MIC99 came out at 6.74 µM. The concentration for half-maximal inhibition (IC50) in test [1] is 19 mM. The inhibition in test [2] was found to be 22.7%; in test [6], 23.5%; in test [3] it was 24.3%; in test [4], 25.3%; in test [5] it was 25.6%.
As to `CC(=O)c1ccc(NC(=O)C(C(C)C)N(C(=O)c2ccccc2)S(=O)(=O)c2ccc(C)cc2)cc1` (stereo not given), in the test on Plasmodium falciparum, the MIC99 amounted to 2.82 µM. Further, in test [1], the half-inhibitory concentration (IC50) was found to be 12 mM. Besides, the inhibition in test [2] was determined as 15.6%; in test [6], 22.7%; in test [3], 29.7%; in test [4], 36.6%; in test [5], 42.7%.
Turning to `CC(=O)c1ccc(NC(=O)CN(C(=O)c2ccccc2)S(=O)(=O)c2ccc([N+](=O)[O-])cc2)cc1`, the MIC99 with Plasmodium falciparum turned out to be 0.18 µM. In test [1], the IC50 came to 58 mM. Besides, the inhibition in test [2] is 20.6%; in test [6], 20.6%; in test [3] it was 20.6%; in test [4] it was 20.7%; in test [5] it was 20.7%.

Source of the values: ChEMBL document CHEMBL4033670, “Synthesis, characterization, molecular docking and in vitro antimalarial properties of new carboxamides bearing sulphonamide” (Eur J Med Chem, 2017).
